Experimental data published in ChEMBL document CHEMBL2062435, “Synthesis and in vitro antibacterial activity of gemifloxacin derivatives containing a substituted benzyloxime moiety” (2012).

How the values were obtained:
Format in all cases: functional
Staphylococcus aureus [1] = assay: Antimicrobial activity against extended spectrum beta-lactamases-producing methicillin-resistant Staphylococcus aureus 10-15 after 18-24 hrs by two-fold serial dilution method
Summary of the method: (§1)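 Agar twofold serial dilution MIC against clinical isolates. MIC was taken as the lowest concentration giving complete inhibition of bacterial growth after incubation at 35 °C for 18-24 h.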

Klebsiella pneumoniae [2] = assay: Antimicrobial activity against extended spectrum beta-lactamases-producing Klebsiella pneumoniae 10-1 after 18-24 hrs by two-fold serial dilution method
Summary of the method: (§2)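 Agar-medium twofold serial dilution against Gram-positive and Gram-negative strains; MIC taken as the lowest compound concentration giving complete inhibition of bacterial growth after incubation at 35 °C for 18-24 h.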

[3] = tested on: Staphylococcus epidermidis; assay: Antimicrobial activity against extended spectrum beta-lactamases-producing methicillin-resistant Staphylococcus epidermidis 10-10 after 18-24 hrs by two-fold serial dilution method; summary of the method: as §1
Escherichia coli [4] = assay: Antimicrobial activity against extended spectrum beta-lactamases-producing Escherichia coli 10-3 after 18-24 hrs by two-fold serial dilution method; summary of the method: as §2
Enterococcus faecalis [5] = assay: Antimicrobial activity against Enterococcus faecalis 10-5 after 18-24 hrs by two-fold serial dilution method; summary of the method: as §2
Enterococcus faecalis [6] = assay: Antimicrobial activity against Enterococcus faecalis 10-7 after 18-24 hrs by two-fold serial dilution method; summary of the method: as §2
Escherichia coli [7] = assay: Antimicrobial activity against extended spectrum beta-lactamases-producing Escherichia coli 10-2 after 18-24 hrs by two-fold serial dilution method; summary of the method: as §2
Streptococcus pneumoniae [8] = assay: Antimicrobial activity against extended spectrum beta-lactamases-producing Streptococcus pneumoniae 10-4 after 18-24 hrs by two-fold serial dilution method; summary of the method: as §2
Pseudomonas aeruginosa [9] = assay: Antimicrobial activity against extended spectrum beta-lactamases-producing Pseudomonas aeruginosa 10-5 after 18-24 hrs by two-fold serial dilution method; summary of the method: as §2
Staphylococcus aureus [10] = assay: Antimicrobial activity against extended spectrum beta-lactamases-producing methicillin-resistant Staphylococcus aureus 10-11 after 18-24 hrs by two-fold serial dilution method; summary of the method: as §1
[11] = tested on: Staphylococcus epidermidis; assay: Antimicrobial activity against extended spectrum beta-lactamases-producing methicillin-sensitive Staphylococcus epidermidis 10-13 after 18-24 hrs by two-fold serial dilution method; summary of the method: as §2
Escherichia coli [12] = assay: Antimicrobial activity against extended spectrum beta-lactamases-producing Escherichia coli 10-4 after 18-24 hrs by two-fold serial dilution method; summary of the method: as §2
Enterococcus faecium [13] = assay: Antimicrobial activity against Enterococcus faecium 10-9 after 18-24 hrs by two-fold serial dilution method; summary of the method: as §2
Escherichia coli [14] = assay: Antimicrobial activity against Escherichia coli 10-2 after 18-24 hrs by two-fold serial dilution method; summary of the method: as §2
[15] = tested on: Staphylococcus epidermidis; assay: Antimicrobial activity against extended spectrum beta-lactamases-producing methicillin-sensitive Staphylococcus epidermidis 10-11 after 18-24 hrs by two-fold serial dilution method; summary of the method: as §2
Escherichia coli [16] = assay: Antimicrobial activity against Escherichia coli ATCC 25922 after 18-24 hrs by two-fold serial dilution method; summary of the method: as §2
Klebsiella pneumoniae [17] = assay: Antimicrobial activity against Klebsiella pneumoniae 10-4 after 18-24 hrs by two-fold serial dilution method; summary of the method: as §2
Klebsiella pneumoniae [18] = assay: Antimicrobial activity against extended spectrum beta-lactamases-producing Klebsiella pneumoniae 10-3 after 18-24 hrs by two-fold serial dilution method; summary of the method: as §2
Staphylococcus aureus [19] = assay: Antimicrobial activity against extended spectrum beta-lactamases-producing methicillin-sensitive Staphylococcus aureus 10-14 after 18-24 hrs by two-fold serial dilution method; summary of the method: as §2
Klebsiella pneumoniae [20] = assay: Antimicrobial activity against extended spectrum beta-lactamases-producing Klebsiella pneumoniae 10-2 after 18-24 hrs by two-fold serial dilution method; summary of the method: as §2
Pseudomonas aeruginosa [21] = assay: Antimicrobial activity against Pseudomonas aeruginosa 10-12 after 18-24 hrs by two-fold serial dilution method; summary of the method: as §2
Escherichia coli [22] = assay: Antimicrobial activity against Escherichia coli 10-1 after 18-24 hrs by two-fold serial dilution method; summary of the method: as §2
Staphylococcus aureus [23] = assay: Antimicrobial activity against Staphylococcus aureus ATCC […] after 18-24 hrs by two-fold serial dilution method; summary of the method: as §2
Escherichia coli [24] = assay: Antimicrobial activity against Escherichia coli 10-3 after 18-24 hrs by two-fold serial dilution method; summary of the method: as §2
[25] = tested on: Staphylococcus epidermidis; assay: Antimicrobial activity against extended spectrum beta-lactamases-producing methicillin-sensitive Staphylococcus epidermidis 10-15 after 18-24 hrs by two-fold serial dilution method; summary of the method: as §2
Pseudomonas aeruginosa [26] = assay: Antimicrobial activity against extended spectrum beta-lactamases-producing Pseudomonas aeruginosa 10-9 after 18-24 hrs by two-fold serial dilution method; summary of the method: as §2
Staphylococcus aureus [27] = assay: Antimicrobial activity against extended spectrum beta-lactamases-producing methicillin-sensitive Staphylococcus aureus 10-13 after 18-24 hrs by two-fold serial dilution method; summary of the method: as §2
Pseudomonas aeruginosa [28] = assay: Antimicrobial activity against extended spectrum beta-lactamases-producing Pseudomonas aeruginosa 10-15 after 18-24 hrs by two-fold serial dilution method; summary of the method: as §2
Klebsiella pneumoniae [29] = assay: Antimicrobial activity against Klebsiella pneumoniae 10-2 after 18-24 hrs by two-fold serial dilution method; summary of the method: as §2
[30] = tested on: Staphylococcus epidermidis; assay: Antimicrobial activity against extended spectrum beta-lactamases-producing methicillin-resistant Staphylococcus epidermidis 10-13 after 18-24 hrs by two-fold serial dilution method; summary of the method: as §1
Streptococcus pneumoniae [31] = assay: Antimicrobial activity against extended spectrum beta-lactamases-producing Streptococcus pneumoniae 10-1 after 18-24 hrs by two-fold serial dilution method; summary of the method: as §2
Enterococcus faecalis [32] = assay: Antimicrobial activity against Enterococcus faecalis 10-6 after 18-24 hrs by two-fold serial dilution method; summary of the method: as §2
Pseudomonas aeruginosa [33] = assay: Antimicrobial activity against extended spectrum beta-lactamases-producing Pseudomonas aeruginosa 10-18 after 18-24 hrs by two-fold serial dilution method; summary of the method: as §2
Pseudomonas aeruginosa [34] = assay: Antimicrobial activity against extended spectrum beta-lactamases-producing Pseudomonas aeruginosa 10-20 after 18-24 hrs by two-fold serial dilution method; summary of the method: as §2
Klebsiella pneumoniae [35] = assay: Antimicrobial activity against Klebsiella pneumoniae 10-3 after 18-24 hrs by two-fold serial dilution method; summary of the method: as §2
Enterococcus faecium [36] = assay: Antimicrobial activity against Enterococcus faecium 10-5 after 18-24 hrs by two-fold serial dilution method; summary of the method: as §2

| SMILES | MIC (Staphylococcus aureus [1]) [µg/mL] | MIC (Klebsiella pneumoniae [2]) [µg/mL] | MIC [3] [µg/mL] | MIC (Escherichia coli [4]) [µg/mL] | MIC (Enterococcus faecalis [5]) [µg/mL] | MIC (Enterococcus faecalis [6]) [µg/mL] | MIC (Escherichia coli [7]) [µg/mL] | MIC (Pseudomonas aeruginosa [9]) [µg/mL] | MIC (Staphylococcus aureus [10]) [µg/mL] | MIC [11] [µg/mL] | MIC (Enterococcus faecium [13]) [µg/mL] | MIC (Escherichia coli [14]) [µg/mL] | MIC [15] [µg/mL] | MIC (Escherichia coli [16]) [µg/mL] | MIC (Klebsiella pneumoniae [17]) [µg/mL] | MIC (Klebsiella pneumoniae [18]) [µg/mL] | MIC (Staphylococcus aureus [19]) [µg/mL] | MIC (Klebsiella pneumoniae [20]) [µg/mL] | MIC (Pseudomonas aeruginosa [21]) [µg/mL] | MIC (Escherichia coli [22]) [µg/mL] | also measured |
| --- | --- | --- | --- | --- | --- | --- | --- | --- | --- | --- | --- | --- | --- | --- | --- | --- | --- | --- | --- | --- | --- |
| COc1ccc(CO/N=C2\CN(c3nc4c(cc3F)c(=O)c(C(=O)O)cn4C3CC3)CC2CN)cc1OC.CS(=O)(=O)O (racemic) | 0.125 | 64 | 0.5 | 16 | 0.5 | 1 | > 128 | 2 | 0.5 | 0.5 | 4 | 8 | 2 | 0.06 | > 128 | > 128 | 0.06 | > 128 | 0.03 | 16 | MIC (Streptococcus pneumoniae [8]): 4 µg/mL; MIC (Escherichia coli [12]): 2 µg/mL; MIC (Staphylococcus aureus [23]): 0.03 µg/mL; MIC (Escherichia coli [24]): 16 µg/mL; MIC [25]: 4 µg/mL; MIC (Pseudomonas aeruginosa [26]): 8 µg/mL; MIC (Staphylococcus aureus [27]): 0.5 µg/mL; MIC (Pseudomonas aeruginosa [28]): 1 µg/mL; MIC (Klebsiella pneumoniae [29]): 128 µg/mL; MIC [30]: 0.25 µg/mL; MIC (Streptococcus pneumoniae [31]): 0.5 µg/mL; MIC (Enterococcus faecalis [32]): 2 µg/mL; MIC (Pseudomonas aeruginosa [33]): 4 µg/mL; MIC (Pseudomonas aeruginosa [34]): 0.06 µg/mL; MIC (Klebsiella pneumoniae [35]): 4 µg/mL; MIC (Enterococcus faecium [36]): 4 µg/mL |
| COc1cc(CO/N=C2\CN(c3nc4c(cc3F)c(=O)c(C(=O)O)cn4C3CC3)CC2CN)ccc1OCc1ccccc1.CS(=O)(=O)O (racemic) | 0.5 | > 128 | 4 | > 128 | 4 | 4 | > 128 | 16 | 4 | 2 | 16 | 16 | 8 | 2 | > 128 | > 128 | < 0.008 | > 128 | < 0.008 | > 128 | MIC (Streptococcus pneumoniae [8]): 16 µg/mL; MIC (Escherichia coli [12]): 32 µg/mL; MIC (Staphylococcus aureus [23]): < 0.008 µg/mL; MIC (Escherichia coli [24]): > 128 µg/mL; MIC [25]: 8 µg/mL; MIC (Pseudomonas aeruginosa [26]): 16 µg/mL; MIC (Staphylococcus aureus [27]): 4 µg/mL; MIC (Pseudomonas aeruginosa [28]): 32 µg/mL; MIC (Klebsiella pneumoniae [29]): > 128 µg/mL; MIC [30]: 1 µg/mL; MIC (Streptococcus pneumoniae [31]): 4 µg/mL; MIC (Enterococcus faecalis [32]): 8 µg/mL; MIC (Pseudomonas aeruginosa [33]): 16 µg/mL; MIC (Pseudomonas aeruginosa [34]): 0.06 µg/mL; MIC (Klebsiella pneumoniae [35]): 32 µg/mL; MIC (Enterococcus faecium [36]): 16 µg/mL |
| CS(=O)(=O)O.NCC1CN(c2nc3c(cc2F)c(=O)c(C(=O)O)cn3C2CC2)C/C1=N\OCc1cc2c(cc1[N+](=O)[O-])OCO2 (racemic) | 2 | > 128 | 2 | 32 | 4 | 8 | > 128 | 8 | 4 | 8 | 8 | 8 | 0.25 | 0.008 | > 128 | > 128 | 0.25 | > 128 | 8 | > 128 | MIC (Streptococcus pneumoniae [8]): 2 µg/mL; MIC (Escherichia coli [12]): 8 µg/mL; MIC (Staphylococcus aureus [23]): 0.008 µg/mL; MIC (Escherichia coli [24]): 32 µg/mL; MIC [25]: 2 µg/mL; MIC (Pseudomonas aeruginosa [26]): 4 µg/mL; MIC (Staphylococcus aureus [27]): 0.25 µg/mL; MIC (Pseudomonas aeruginosa [28]): 8 µg/mL; MIC (Klebsiella pneumoniae [29]): > 128 µg/mL; MIC [30]: 1 µg/mL; MIC (Enterococcus faecalis [32]): 32 µg/mL; MIC (Pseudomonas aeruginosa [33]): 4 µg/mL; MIC (Pseudomonas aeruginosa [34]): 4 µg/mL; MIC (Klebsiella pneumoniae [35]): 8 µg/mL; MIC (Enterococcus faecium [36]): 16 µg/mL |
| C[C@H]1COc2c(N3CCN(C)CC3)c(F)cc3c(=O)c(C(=O)O)cn1c23.C[C@H]1COc2c(N3CCN(C)CC3)c(F)cc3c(=O)c(C(=O)O)cn1c23.O [LEVOFLOXACIN] | 16 | 8 | 8 | 8 | 8 | 16 | 16 | 0.25 | 32 | 4 | 32 | 0.25 | 128 | < 0.008 | 32 | 8 | 0.25 | 8 | 0.25 | 4 | MIC (Staphylococcus aureus [23]): 0.25 µg/mL; MIC (Escherichia coli [24]): 4 µg/mL; MIC [25]: 128 µg/mL; MIC (Pseudomonas aeruginosa [26]): 0.25 µg/mL; MIC (Staphylococcus aureus [27]): 0.5 µg/mL; MIC (Pseudomonas aeruginosa [28]): 0.5 µg/mL; MIC (Klebsiella pneumoniae [29]): 32 µg/mL; MIC [30]: 4 µg/mL; MIC (Enterococcus faecalis [32]): 64 µg/mL; MIC (Pseudomonas aeruginosa [34]): 0.25 µg/mL; MIC (Enterococcus faecium [36]): 32 µg/mL |
